In ChEMBL document CHEMBL1255451, “Genetic basis of multidrug resistance in Acinetobacter clinical isolates in Taiwan” (2010):
In brackets after ≈: the same amount, converted by molar mass. Activity calls are given as the source filed them. The rule behind the calls is not given here.

Columns and labels:
Type in all cases: functional
[1] = tested on: Acinetobacter sp.; test: Antimicrobial activity against Acinetobacter sp. harboring aacA4 gene assessed as percent resistant isolates
How it was run: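 Isolates: 75 nonduplicated Acinetobacter clinical isolates collected at one Taipei hospital in 2006 and identified with API 20NE. Susceptibility was tested on the Vitek 2 automated system using the AST-GN09 Gram-negative card.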

[2] = tested on: Acinetobacter baumannii; test: Antimicrobial activity against Acinetobacter baumannii ATCC 15151 harboring ISAba1-blaOXA-23 gene by Etest
[3] = tested on: Acinetobacter baumannii; test: Antimicrobial activity against Acinetobacter baumannii ATCC 15151 harboring ISAba1-blaOXA-66 gene by Etest
[4] = tested on: Acinetobacter baumannii; test: Antimicrobial activity against Acinetobacter baumannii 6AB15 harboring ISAba1-blaOXA-23 and blaOXA-66 gene by Etest
[5] = tested on: Acinetobacter baumannii; test: Antimicrobial activity against Acinetobacter baumannii 6AB11 harboring ISAba1-blaOXA-66 gene by Etest
[6] = tested on: Acinetobacter baumannii; test: Antimicrobial activity against Acinetobacter baumannii ATCC 15151 by Etest
[7] = tested on: Acinetobacter baumannii; test: Antimicrobial activity against Acinetobacter baumannii ATCC 15151 harboring plasmid AT801 by Etest

Molecule | Activity [1] [%] | Activity [2] | Activity [3] | MIC [4] [µg/mL] | MIC [2] [µg/mL] | MIC [5] [µg/mL] | MIC [3] [µg/mL] | MIC [6] [µg/mL] | MIC [7] [µg/mL]
GENTAMICIN | 66 | Active | Active | – | – | – | – | – | –
CC1(C)S[C@@H]2[C@H](NC(=O)[C@H](N)c3ccccc3)C(=O)N2[C@H]1C(=O)O [AMPICILLIN] | – | – | – | ≥ 32 | ≥ 32 | ≥ 32 | ≥ 32 | 16 (≈ 45.8 µM) | 32 (≈ 91.6 µM)
CCN1CCN(C(=O)N[C@@H](C(=O)N[C@@H]2C(=O)N3[C@@H]2SC(C)(C)[C@@H]3C(=O)O)c2ccccc2)C(=O)C1=O [PIPERACILLIN] | – | – | – | ≥ 128 | ≥ 128 | ≥ 128 | ≥ 128 | 16 (≈ 30.9 µM) | ≥ 128
CC(C)(O/N=C(\C(=O)N[C@@H]1C(=O)N2C(C(=O)[O-])=C(C[n+]3ccccc3)CS[C@H]12)c1csc(N)n1)C(=O)O [CEFTAZIDIME] | – | – | – | ≥ 64 | 8 (≈ 14.6 µM) | ≥ 64 | 4 (≈ 7.32 µM) | 4 (≈ 7.32 µM) | 4 (≈ 7.32 µM)
C[C@H]1COc2c(N3CCN(C)CC3)c(F)cc3c(=O)c(C(=O)O)cn1c23 | – | Active | Active | – | – | – | – | – | –
NCC[C@H](O)C(=O)N[C@@H]1C[C@H](N)[C@@H](O[C@H]2O[C@H](CN)[C@@H](O)[C@H](O)[C@H]2O)[C@H](O)[C@H]1O[C@H]1O[C@H](CO)[C@@H](O)[C@H](N)[C@H]1O | – | Active | Active | – | – | – | – | – | –
C[C@@H](O)[C@H]1C(=O)N2C(C(=O)O)=C(S[C@@H]3CN[C@H](C(=O)N(C)C)C3)[C@H](C)[C@H]12 [MEROPENEM] | – | – | – | ≥ 16 | ≥ 16 | 16 (≈ 41.7 µM) | ≥ 16 | 0.25 (≈ 0.652 µM) | 0.25 (≈ 0.652 µM)
NC[C@H]1O[C@H](O[C@H]2[C@H](O)[C@@H](O[C@H]3O[C@H](CO)[C@@H](O)[C@H](N)[C@H]3O)[C@H](N)C[C@@H]2N)[C@H](N)C[C@@H]1O [TOBRAMYCIN] | 66 | Active | Active | – | – | – | – | – | –
O=C(O)c1cn(C2CC2)c2cc(N3CCNCC3)c(F)cc2c1=O | – | Active | Active | – | – | – | – | – | –
C[C@@H](O)[C@H]1C(=O)N2C(C(=O)O)=C(SCCNC=N)C[C@H]12 [IMIPENEM ANHYDROUS] | – | – | – | ≥ 32 | ≥ 16 | ≥ 32 | ≥ 32 | 0.25 (≈ 0.835 µM) | 0.25 (≈ 0.835 µM)
CO/N=C(\C(=O)N[C@@H]1C(=O)N2C(C(=O)[O-])=C(C[N+]3(C)CCCC3)CS[C@H]12)c1csc(N)n1 [CEFEPIME] | – | – | – | ≥ 64 | ≥ 64 | ≥ 64 | 4 (≈ 8.32 µM) | 4 (≈ 8.32 µM) | 4 (≈ 8.32 µM)
